Experimental data from publication PMC12279052 (RSC Advances, 2025).
Values after ≈ are worked out from the molar mass of the structure shown.

How the values were obtained:
[1] = test system: Escherichia coli ATCC25922; test: Antibacterial activity, broth dilution MIC; type: cell-based
[2] = test system: Cutibacterium acnes ATCC6919; test: Antibacterial activity, broth dilution MIC; type: cell-based
[3] = Conductivity in low concentration region; type: physicochemical; conditions: in water
Method in brief: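 Conductivity of aqueous test compound solutions was measured at each temperature in double-distilled deionized water (0.8 − 1.0 × 10−4 S m−1 at 298.15 K). The digital meter and electrode were calibrated with standard KCl, and the thermostat held ±0.02 K; relative standard uncertainty was ±3%.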

[4] = test system: Staphylococcus aureus ATCC29213; test: Antibacterial activity, broth dilution MIC; type: cell-based; conditions: S. aureus, n = 3
[5] = test system: human hepatocellular carcinoma cell line HepG2; test: Cell toxicity assay, MTT; type: cell-based
[6] = Thermal stability by TG/DTG; type: physicochemical; conditions: first decomposition process, 10 K min^−1, argon
Method in brief: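 Simultaneous thermal analysis ran from 30–500 °C at 10 K min−1 on 3–5 mg sample in an Al2O3 crucible, with α-Al2O3 as reference. Argon served as protective gas at 20 mL min−1 and as purge gas at 60 mL min−1.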

[7] = test system: human lung cancer cell line A549; test: Cell toxicity assay, MTT; type: cell-based
[8] = test system: Candida albicans ATCC10231; test: Antimicrobial activity, broth dilution MIC; type: cell-based
[9] = Density measurement, apparent molar volume at infinite dilution in water; type: physicochemical; conditions: aqueous solution
Method in brief: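 Solution density was measured with a vibrating-tube densitometer calibrated with dry air and double-distilled water, with Peltier temperature control at ±0.01 K and density uncertainty 2.0 × 10−4 g cm−3. Apparent molar volumes were computed versus molality. Infinite-dilution values came from the Redlich–Mayer equation with empirical parameters Sv and Bv.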

[10] = Aggregation in water by electrical conductivity; type: physicochemical; conditions: for cmc: conductivity, water; for ionization degree α: micelle (cmc); for ΔG^0m / ΔH^0m / ΔS^0m / −TΔS^0m: micellization (cmc)
Method in brief: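 Conductivity of aqueous test compound solutions was measured with a digital conductivity meter and electrode, calibrated against standard KCl, with a thermostat holding ±0.02 K and ±3% relative uncertainty. cmc and cac were taken from the break points, found by fitting the Aguiar equation. α came from the ratio of post- to pre-transition slopes (A2/A1), and micellization thermodynamic functions from the mass action model.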

[11] = Octanol–water partition coefficient, shake-flask method; type: physicochemical
Method in brief: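 Shake-flask partitioning was run at 25 and 37 °C in water, SGF (pH 1.2), SIF (pH 6.8) or SBF (pH 7.4). Fluids were prepared per USP without enzyme and pre-saturated with n-octanol (24 h shaking, 24 h separation). Test compound in buffer-saturated octanol (5 mL) was shaken 24 h with 5 mL octanol-saturated buffer, then centrifuged 10 min. The octanol phase was read by UV at 200 nm, and log Ko/w = log Co/(C−Co).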

[12] = Steady-state fluorescence with pyrene probe; type: physicochemical; conditions: 298.15 K; for cmc: Fluorescence (pyrene I1/I3), water; for N agg (aggregation number): ST = 2.5 cmc, fluorescence quenching with CPC
Method in brief: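 Pyrene (1 μM) served as probe at 298.15 K. Excitation was 335 nm, emission 355–650 nm, slits 2.5 nm, 700 V, 240 nm min−1, in a 1 cm quartz cuvette. cmc came from a Boltzmann fit of I1/I3 (373/384 nm). For Nagg, test compound at 2.5 cmc was quenched with cetylpyridinium chloride at 0.2–1.0 × 10−4 mol dm−3, and Nagg was derived from linear ln(I0/I) versus [Q].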

[13] = pH = 7.0 (ultrapure water), 25 °C
[14] = pH = 7.0 (ultrapure water), 37 °C

CCCCCCCCC(=O)O.O=C1CCC[C@@H]2[C@H]3CCCN4CCC[C@@H](CN12)[C@@H]34 [[Mat][C9]]
MIC ([1]; E. coli, n = 3): 30.7 mM | MIC ([2]; C. acnes, n = 3): 3.84 mM | Association constant KA ([3]; 298.15 K): 6.74 ± 0.44 dm^3 mol^−1 | Limiting molar conductivity Λ0 ([3]; 298.15 K): 47.11 ± 0.02 S cm^2 mol^−1 | Association constant KA ([3]; 303.15 K): 4.14 ± 0.68 dm^3 mol^−1 | Limiting molar conductivity Λ0 ([3]; 303.15 K): 52.90 ± 0.04 S cm^2 mol^−1 | Association constant KA ([3]; 308.15 K): 1.72 ± 1.03 dm^3 mol^−1 | Limiting molar conductivity Λ0 ([3]; 308.15 K): 59.10 ± 0.07 S cm^2 mol^−1 | MIC [4]: 7.7 mM | IC50 ([5]; HepG2, MTT, 24 h, n = 3): 2.12 mM | T onset (onset decomposition temperature) [6]: 196.3 °C | IC50 ([7]; A549, MTT, 24 h, n = 3): 3.15 mM | MIC ([8]; C. albicans, n = 3): 0.96 mM | Apparent molar volume at infinite dilution V^0 2,φ ([9]; 293.15 K): 353.45 ± 0.11 cm^3 mol^−1 | Apparent molar volume at infinite dilution V^0 2,φ ([9]; 298.15 K): 355.41 ± 0.17 cm^3 mol^−1 | Apparent molar volume at infinite dilution V^0 2,φ ([9]; 303.15 K): 357.32 ± 0.16 cm^3 mol^−1 | Apparent molar volume at infinite dilution V^0 2,φ ([9]; 308.15 K): 360.15 ± 0.14 cm^3 mol^−1 | cmc ([10]; 293.15 K): 0.00449 mol/kg | cmc ([10]; 298.15 K): 0.00459 mol/kg | cmc ([10]; 303.15 K): 0.00467 mol/kg | cmc ([10]; 308.15 K): 0.00475 mol/kg | cmc ([10]; 313.15 K): 0.00483 mol/kg | ionization degree α ([10]; 293.15 K): 0.8848 | ionization degree α ([10]; 298.15 K): 0.8890 | ionization degree α ([10]; 303.15 K): 0.8957 | ionization degree α ([10]; 308.15 K): 0.8931 | ionization degree α ([10]; 313.15 K): 0.8922 | ΔG^0m ([10]; 293.15 K): -6.121 kcal/mol | ΔH^0m ([10]; 293.15 K): -0.805 kcal/mol | ΔS^0m ([10]; 293.15 K): 75.88 J mol^−1 K^−1 | −TΔS^0m ([10]; 293.15 K): -5.315 kcal/mol | ΔG^0m ([10]; 298.15 K): -6.188 kcal/mol | ΔH^0m ([10]; 298.15 K): -0.767 kcal/mol | ΔS^0m ([10]; 298.15 K): 76.06 J mol^−1 K^−1 | −TΔS^0m ([10]; 298.15 K): -5.421 kcal/mol | ΔG^0m ([10]; 303.15 K): -6.243 kcal/mol | ΔH^0m ([10]; 303.15 K): -0.727 kcal/mol | ΔS^0m ([10]; 303.15 K): 76.13 J mol^−1 K^−1 | −TΔS^0m ([10]; 303.15 K): -5.516 kcal/mol | ΔG^0m ([10]; 308.15 K): -6.348 kcal/mol | ΔH^0m ([10]; 308.15 K): -0.686 kcal/mol | ΔS^0m ([10]; 308.15 K): 76.88 J mol^−1 K^−1 | −TΔS^0m ([10]; 308.15 K): -5.662 kcal/mol | ΔG^0m ([10]; 313.15 K): -6.446 kcal/mol | ΔH^0m ([10]; 313.15 K): -0.643 kcal/mol | ΔS^0m ([10]; 313.15 K): 77.53 J mol^−1 K^−1 | −TΔS^0m ([10]; 313.15 K): -5.803 kcal/mol | Log K o/w ([11]; pH = 1.2 (SGF), 25 °C): −0.33 | Log K o/w ([11]; pH = 1.2 (SGF), 37 °C): 0.14 | Log K o/w ([11]; pH = 6.8 (SIF), 25 °C): 0.02 | Log K o/w ([11]; pH = 6.8 (SIF), 37 °C): 0.34 | Log K o/w [11, 13]: 0.68 | Log K o/w [11, 14]: 0.81 | Log K o/w ([11]; pH = 7.4 (SBF), 25 °C): 0.96 | Log K o/w ([11]; pH = 7.4 (SBF), 37 °C): 1.12 | cmc [12]: 0.00461 mol/kg | N agg (aggregation number) [12]: 64

CCCCCCC(=O)O.O=C1CCC[C@@H]2[C@H]3CCCN4CCC[C@@H](CN12)[C@@H]34 [[Mat][C7]]
MIC ([1]; E. coli, n = 3): 33.0 mM | MIC ([2]; C. acnes, n = 3): 66.0 mM | Association constant KA ([3]; 298.15 K): 6.11 ± 0.61 dm^3 mol^−1 | Limiting molar conductivity Λ0 ([3]; 298.15 K): 47.78 ± 0.03 S cm^2 mol^−1 | Association constant KA ([3]; 303.15 K): 3.91 ± 0.48 dm^3 mol^−1 | Limiting molar conductivity Λ0 ([3]; 303.15 K): 52.96 ± 0.03 S cm^2 mol^−1 | Association constant KA ([3]; 308.15 K): 1.53 ± 0.37 dm^3 mol^−1 | Limiting molar conductivity Λ0 ([3]; 308.15 K): 59.37 ± 0.03 S cm^2 mol^−1 | MIC [4]: 132.1 mM | IC50 ([5]; HepG2, MTT, 24 h, n = 3): 4.47 mM | T onset (onset decomposition temperature) [6]: 185.5 °C | IC50 ([7]; A549, MTT, 24 h, n = 3): 14 mM | MIC ([8]; C. albicans, n = 3): 66.0 mM | Apparent molar volume at infinite dilution V^0 2,φ ([9]; 293.15 K): 321.56 ± 0.09 cm^3 mol^−1 | Apparent molar volume at infinite dilution V^0 2,φ ([9]; 298.15 K): 323.31 ± 0.11 cm^3 mol^−1 | Apparent molar volume at infinite dilution V^0 2,φ ([9]; 303.15 K): 324.72 ± 0.10 cm^3 mol^−1 | Apparent molar volume at infinite dilution V^0 2,φ ([9]; 308.15 K): 326.82 ± 0.20 cm^3 mol^−1 | cmc ([10]; 293.15 K): 0.00511 mol/kg | cmc ([10]; 298.15 K): 0.00524 mol/kg | cmc ([10]; 303.15 K): 0.00536 mol/kg | cmc ([10]; 308.15 K): 0.00549 mol/kg | cmc ([10]; 313.15 K): 0.00558 mol/kg | ionization degree α ([10]; 293.15 K): 0.8986 | ionization degree α ([10]; 298.15 K): 0.8976 | ionization degree α ([10]; 303.15 K): 0.8989 | ionization degree α ([10]; 308.15 K): 0.8927 | ionization degree α ([10]; 313.15 K): 0.8987 | ΔG^0m ([10]; 293.15 K): -5.961 kcal/mol | ΔH^0m ([10]; 293.15 K): -0.956 kcal/mol | ΔS^0m ([10]; 293.15 K): 71.43 J mol^−1 K^−1 | −TΔS^0m ([10]; 293.15 K): -5.005 kcal/mol | ΔG^0m ([10]; 298.15 K): -6.054 kcal/mol | ΔH^0m ([10]; 298.15 K): -0.92 kcal/mol | ΔS^0m ([10]; 298.15 K): 72.03 J mol^−1 K^−1 | −TΔS^0m ([10]; 298.15 K): -5.134 kcal/mol | ΔG^0m ([10]; 303.15 K): -6.133 kcal/mol | ΔH^0m ([10]; 303.15 K): -0.88 kcal/mol | ΔS^0m ([10]; 303.15 K): 72.51 J mol^−1 K^−1 | −TΔS^0m ([10]; 303.15 K): -5.253 kcal/mol | ΔG^0m ([10]; 308.15 K): -6.252 kcal/mol | ΔH^0m ([10]; 308.15 K): -0.839 kcal/mol | ΔS^0m ([10]; 308.15 K): 73.51 J mol^−1 K^−1 | −TΔS^0m ([10]; 308.15 K): -5.413 kcal/mol | ΔG^0m ([10]; 313.15 K): -6.31 kcal/mol | ΔH^0m ([10]; 313.15 K): -0.786 kcal/mol | ΔS^0m ([10]; 313.15 K): 73.80 J mol^−1 K^−1 | −TΔS^0m ([10]; 313.15 K): -5.523 kcal/mol | Log K o/w ([11]; pH = 1.2 (SGF), 25 °C): −0.36 | Log K o/w ([11]; pH = 1.2 (SGF), 37 °C): 0.07 | Log K o/w ([11]; pH = 6.8 (SIF), 25 °C): 0.01 | Log K o/w ([11]; pH = 6.8 (SIF), 37 °C): 0.25 | Log K o/w [11, 13]: 0.42 | Log K o/w [11, 14]: 0.69 | Log K o/w ([11]; pH = 7.4 (SBF), 25 °C): 0.83 | Log K o/w ([11]; pH = 7.4 (SBF), 37 °C): 1.01 | cmc [12]: 0.00554 mol/kg | N agg (aggregation number) [12]: 25

O=C1CCC[C@@H]2[C@H]3CCCN4CCC[C@@H](CN12)[C@@H]34 [Matrine, reference compound]
MIC ([1]; Escherichia coli, ATCC25922): 50.3 mM (≈ 12.5 mg/mL) | MIC ([2]; Cutibacterium acnes, ATCC6919): 50.3 mM (≈ 12.5 mg/mL) | IC50 ([5]; Homo sapiens, HepG2, 24 h): 4.27 mM | IC50 ([7]; Homo sapiens, A549, 24 h): 11.8 mM | MIC ([8]; Candida albicans, ATCC10231): 25.2 mM (≈ 6.26 mg/mL)
